These results are taken from ChEMBL document CHEMBL4513216, “Probing the Open Global Health Chemical Diversity Library for Multistage-Active Starting Points for Next-Generation Antimalarials” (ACS Infect Dis, 2020).

A short description of the data set: Toxicity liver stage against HepG2, at 10uM. The data set is classed as cell-based. More on the design: test concentration 10 uM, cell line HepG2-A16-CD81EGFP. The conditions noted are these: human, HepG2-A16-CD81EGFP cells; read-out: INHIBITION
In short, it runs like this:
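Uninfected HepG2-A16-CD81EGFP cells, 3 × 10^3 per well, 1536-well, plated on prespotted compound at 10 μM final, parasite-free screening media added to match infected plates; puromycin 10 μM positive, DMSO 0.5% negative; run in parallel with 48 h PbLuc assay at 37 °C, 5% CO2; viability by CellTiter-Glo luminescence, normalized to controls.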

With `Cc1[nH]ncc1CCCNC(=O)N1CCC(C(N)=O)CC1`, the cytotoxicity at 10 µM is -3.62%.

On to `CCn1ncnc1C(C)NC(=O)C1CCN(C(=O)COC)CC1` (centres undefined), for which the cytotoxicity at 10 µM was 2.82%.

For `Cn1c2ccc(F)cc2c2ncn(CCN3CCOCC3)c(=O)c21`, the cytotoxicity at 10 µM turned out to be 18.2%.

With `CS(=O)(=O)c1nnc(NC(=O)CCc2cccc(Cl)c2)[nH]1`, the cytotoxicity at 10 µM was -20.4%.

For `Cc1c(O)oc(-c2ccc(Br)cc2)nc1=O`, the cytotoxicity at 10 µM is -1.56%.

Turning to `CC(NC(=O)CCc1nc(-c2nnc[nH]2)no1)c1ccc(F)cc1F` (centres undefined), the cytotoxicity at 10 µM was -2.05%.

`NC(=O)C1CCCN1CCCc1ccc(Cl)cc1` (centres undefined): the cytotoxicity at 10 µM amounted to 5.39%.

On to `CCc1ncc2c(n1)CN(Cc1nnc(C(C)C)o1)CC2`, for which the cytotoxicity at 10 µM was -4.54%.

As for `Cc1ccc(Cl)cc1NC(=O)C1CSc2ncc(C)c(=O)n2C1` (centres undefined), the cytotoxicity at 10 µM amounted to 1.42%.

As to `CCOc1ccccc1C(=O)NC(CC(=O)O)c1cccs1` (centres undefined), the cytotoxicity at 10 µM was -11.4%.

As to `Cc1ccc(-c2nc(CNC(C)CCO)[nH]c2-c2ccccn2)cc1` (centres undefined), the cytotoxicity at 10 µM was -6.78%.

On to `COc1ccccc1CC(=O)N1CCCC(c2nccn2CC(N)=O)C1` (centres undefined), for which the cytotoxicity at 10 µM is 12.9%.

Turning to `CCc1nnc2n1CCN(C(C(N)=O)c1ccc(F)cc1)C2` (centres undefined), the cytotoxicity at 10 µM was -8.13%.

`CC(NC(=O)c1ccc(C(N)=O)cc1)c1cccc(N2CCOC2=O)c1` (centres undefined): the cytotoxicity at 10 µM is -2.83%.

As to `COc1cccc(CC(C)NCC(=O)Nc2ccccc2C)c1` (centres undefined), the cytotoxicity at 10 µM was -1.62%.

On to `Cc1ccc(C(=O)NC2CCCN(S(C)(=O)=O)C2)c(=O)[nH]1` (centres undefined), for which the cytotoxicity at 10 µM was determined as 10.6%.

`CCOc1ccc(-n2ccc3nc(N4CCCC4)ncc3c2=O)cc1`: the cytotoxicity at 10 µM was -1.19%.

On to `O=C(c1cccn1-c1ccc2c(c1)OCCO2)N1CCCC1`, for which the cytotoxicity at 10 µM is -9.42%.

Consider `CN(Cc1cnn(C)c1)Cc1nc(CCc2ccccc2)no1`, for which the cytotoxicity at 10 µM is -26.1%.

As to `CNC(=O)c1cc2c(nc1NCC(C)C)CCN(S(C)(=O)=O)CC2`, the cytotoxicity at 10 µM is -161%.

Consider `Cc1cc(C)n(-c2ccc(N3CCC4(CC3)OCC(C)O4)nc2)n1` (centres undefined), for which the cytotoxicity at 10 µM was -1.39%.

As for `CN(CCc1ccccc1)Cc1c(C2CCNCC2)[nH]c2ncccc12`, the cytotoxicity at 10 µM is 55.5%.

Consider `Cc1ccc(-n2nnc(C(=O)Nc3cc(C)nn3C)c2C2CC2)cc1`, for which the cytotoxicity at 10 µM is 0.888%.

Turning to `Cc1ccc(CN(CCCO)Cc2nc3ccccc3[nH]2)s1`, the cytotoxicity at 10 µM worked out at 7.18%.

`CC(C)(CNc1cn[nH]c(=O)c1Cl)c1ccc2c(c1)OCCO2`: the cytotoxicity at 10 µM was found to be 2%.

In the case of `Cc1nn(CCCNC(=O)C2CCN(S(C)(=O)=O)CC2)c(Cl)c1Cl`, the cytotoxicity at 10 µM is -11.3%.

On to `CC(C)CN1Cc2c(C(=O)NC3CC3)ncn2-c2ccccc2S1(=O)=O`, for which the cytotoxicity at 10 µM is -77.6%.

With `CC(C)OCCCNC(=O)Nc1cccc2ncccc12`, the cytotoxicity at 10 µM was 2.96%.

For `Cn1c2c(ccc1=O)CC(Nc1ncc(F)cn1)CC2` (centres undefined), the cytotoxicity at 10 µM was -143%.

Consider `O=C(Cn1ccc2ccc(Cl)cc21)/N=c1\[nH]nc(C2CCCO2)s1` (centres undefined), for which the cytotoxicity at 10 µM is 10.8%.

Regarding `CC(C)(CO)CNC(=O)c1cc(-c2cc[nH]n2)n2ccccc12`, the cytotoxicity at 10 µM amounted to 20%.

With `Cc1ncsc1CN1CC[C@H]2C[C@H](c3ccncn3)O[C@@H]2C1`, the cytotoxicity at 10 µM was 4.87%.

With `Cc1nc(C)n(CC2CN(CCOc3cccc(F)c3)CCO2)n1` (centres undefined), the cytotoxicity at 10 µM was -12.7%.

`CC(C)[C@@H]1CN(Cc2ccccc2C#N)C[C@H]1N(C)C`: the cytotoxicity at 10 µM is -18.7%.

As for `Cc1cnc(C)c(-c2cc(O)c3c(c2)CN(c2nccs2)CCO3)n1`, the cytotoxicity at 10 µM was 1.08%.

As to `Cc1ccc(S(=O)(=O)NCc2[nH]ncc2Br)cc1F`, the cytotoxicity at 10 µM was 12.6%.

Turning to `CC(C)CN1CC2(CCN(C(=O)c3cnccn3)CC2)CC1=O`, the cytotoxicity at 10 µM worked out at 2.46%.

Turning to `CC(=O)c1cnc(NCCN2CCCC2)nc1C`, the cytotoxicity at 10 µM is -3.73%.

With `O=c1[nH]c2cn(-c3cccc(F)c3)c(=O)n2n1Cc1ccc(Cl)cc1`, the cytotoxicity at 10 µM was 8.53%.
